Experimental data reported in ChEMBL document CHEMBL1154616, “Synthesis and antitumor activity studies of some new fused 1,2,4-triazole derivatives carrying 2,4-dichloro-5-fluorophenyl moiety” (Eur J Med Chem, 2009).

Tests used:
Type in all cases: functional
[1] = test system: SW-620; test: Anticancer activity against human SW620 cells after 48 hrs by sulforhodamine B assay; conditions: SW-620, 48 h
How it was run: (§1)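 Cells from the 60-line full panel are preincubated on microtiter plates, then treated across a five-log dose range for 48 h. Growth is read with the protein-binding dye sulforhodamine B. GI50 is the concentration giving 50% growth inhibition relative to untreated control cells.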

[2] = test system: T47D; test: Anticancer activity against human T47D cells after 48 hrs by sulforhodamine B assay; how it was run: as §1
[3] = test system: HT-29; test: Anticancer activity against human HT-29 cells after 48 hrs by sulforhodamine B assay; conditions: HT-29, 48 h
How it was run: (§2)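 Full 60-cell-line panel, compounds tested over a five-log dose range. Cells are preincubated on microtiter plates, the agent is added, and cultures run 48 h. The end point is sulphorhodamine B protein staining. GI50 is taken as the concentration giving 50% growth inhibition relative to untreated control cells.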

[4] = test system: HOP-62; test: Anticancer activity against human HOP62 cells after 48 hrs by sulforhodamine B assay; conditions: HOP-62, 48 h; how it was run: as §2
[5] = test system: CCRF-CEM; test: Anticancer activity against human CCRF-CEM cells after 48 hrs by sulforhodamine B assay; how it was run: as §2
[6] = test system: NCI-H522; test: Anticancer activity against human NCI-H522 cells after 48 hrs by sulforhodamine B assay; conditions: NCI-H522, 48 h; how it was run: as §2
[7] = test system: 786-0; test: Anticancer activity against human 786-0 cells after 48 hrs by sulforhodamine B assay; conditions: 786-0, 48 h; how it was run: as §2
[8] = test system: NCI-H322M; test: Anticancer activity against human NCI-H322M cells after 48 hrs by sulforhodamine B assay; how it was run: as §2
[9] = test system: SK-MEL-28; test: Anticancer activity against human SK-MEL-28 cells after 48 hrs by sulforhodamine B assay; conditions: SK-MEL-28, 48 h; how it was run: as §2
[10] = test system: SF-295; test: Anticancer activity against human SF295 cells after 48 hrs by sulforhodamine B assay; conditions: SF-295, 48 h; how it was run: as §2
[11] = Anticancer activity against human […] cells after 48 hrs by sulforhodamine B assay; how it was run: as §2
[12] = test system: LOX IMVI; test: Anticancer activity against human LOXIMVI cells after 48 hrs by sulforhodamine B assay; how it was run: as §2
[13] = test system: MDA-MB-435; test: Anticancer activity against human MDA-MB-435 cells after 48 hrs by sulforhodamine B assay; conditions: MDA-MB-435, 48 h; how it was run: as §2
[14] = test system: NCI-H23; test: Anticancer activity against human NCI-H23 cells after 48 hrs by sulforhodamine B assay; conditions: NCI-H23, 48 h; how it was run: as §2
[15] = test system: A549; test: Anticancer activity against human A549 cells after 48 hrs by sulforhodamine B assay; conditions: A549, 48 h; how it was run: as §2
[16] = test system: HOP-92; test: Anticancer activity against human HOP92 cells after 48 hrs by sulforhodamine B assay; conditions: HOP-92, 48 h; how it was run: as §2
[17] = test system: SK-OV-3; test: Anticancer activity against human SKOV3 cells after 48 hrs by sulforhodamine B assay; conditions: SK-OV-3, 48 h; how it was run: as §2
[18] = test system: TK-10; test: Anticancer activity against human TK10 cells after 48 hrs by sulforhodamine B assay; conditions: TK-10, 48 h; how it was run: as §1
[19] = test system: OVCAR-3; test: Anticancer activity against human OVCAR-3 cells after 48 hrs by sulforhodamine B assay; conditions: OVCAR-3, 48 h; how it was run: as §2
[20] = test system: MOLT-4; test: Anticancer activity against human MOLT4 cells after 48 hrs by sulforhodamine B assay; conditions: MOLT-4, 48 h; how it was run: as §2
[21] = test system: IGROV-1; test: Anticancer activity against human IGROV1 cells after 48 hrs by sulforhodamine B assay; conditions: IGROV-1, 48 h; how it was run: as §2
[22] = test system: OVCAR-5; test: Anticancer activity against human OVCAR5 cells after 48 hrs by sulforhodamine B assay; conditions: OVCAR-5, 48 h; how it was run: as §2
[23] = test system: MCF7; test: Anticancer activity against human MCF7 cells assessed as cell growth at 100 uM after 48 hrs by sulforhodamine B assay relative to control; conditions: MCF7, 48 h, read-out: Activity
How it was run: (§3)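 Three-cell-line prescreen (NCI-H460 lung, MCF7 breast, SF 268 CNS), each preincubated on microtiter plates. The agent is added at a single concentration and cultures are incubated 48 h. Growth is read by sulphorhodamine B protein staining and reported as percent growth of treated versus untreated control cells; negative values indicate cell kill.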

[24] = test system: EKVX; test: Anticancer activity against human EKVX cells after 48 hrs by sulforhodamine B assay; how it was run: as §2
[25] = test system: K562; test: Anticancer activity against human K562 cells after 48 hrs by sulforhodamine B assay; conditions: K562, 48 h; how it was run: as §2
[26] = test system: HL-60(TB); test: Anticancer activity against human HL-60(TB) cells after 48 hrs by sulforhodamine B assay; conditions: HL-60, 48 h
How it was run: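 Run within the full 60-cell-line panel across a five-log dose range. GI50 was taken as the concentration causing 50% growth inhibition relative to untreated control cells.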

[27] = test system: NCI/ADR-RES; test: Anticancer activity against human NCI/ADR-RES cells after 48 hrs by sulforhodamine B assay; how it was run: as §2
[28] = test system: HCT-116; test: Anticancer activity against human HCT116 cells after 48 hrs by sulforhodamine B assay; conditions: HCT-116, 48 h; how it was run: as §2
[29] = test system: Malme-3M; test: Anticancer activity against human MALME-3M cells after 48 hrs by sulforhodamine B assay; how it was run: as §2
[30] = test system: COLO 205; test: Anticancer activity against human COLO205 cells after 48 hrs by sulforhodamine B assay; conditions: COLO 205, 48 h; how it was run: as §2
[31] = test system: HCT-15; test: Anticancer activity against human HCT15 cells after 48 hrs by sulforhodamine B assay; conditions: HCT-15, 48 h; how it was run: as §2
[32] = test system: DU-145; test: Anticancer activity against human DU145 cells after 48 hrs by sulforhodamine B assay; conditions: DU-145, 48 h; how it was run: as §2
[33] = test system: MCF7; test: Anticancer activity against human MCF7 cells after 48 hrs by sulforhodamine B assay; conditions: MCF7, 48 h; how it was run: as §2
[34] = test system: U-251; test: Anticancer activity against human U251 cells after 48 hrs by sulforhodamine B assay; conditions: U-251, 48 h; how it was run: as §1
[35] = test system: RXF 393; test: Anticancer activity against human RXF393 cells after 48 hrs by sulforhodamine B assay; conditions: RXF 393, 48 h; how it was run: as §2
[36] = test system: SF-539; test: Anticancer activity against human SF539 cells after 48 hrs by sulforhodamine B assay; conditions: SF-539, 48 h; how it was run: as §2
[37] = Anticancer activity against human Hs 578T cells after 48 hrs by sulforhodamine B assay; how it was run: as §2
[38] = test system: UACC-257; test: Anticancer activity against human UACC257 cells after 48 hrs by sulforhodamine B assay; conditions: UACC-257, 48 h; how it was run: as §1
[39] = test system: OVCAR-8; test: Anticancer activity against human OVCAR8 cells after 48 hrs by sulforhodamine B assay; conditions: OVCAR-8, 48 h; how it was run: as §2
[40] = test system: HCC 2998; test: Anticancer activity against human HCC2998 cells after 48 hrs by sulforhodamine B assay; conditions: HCC 2998, 48 h; how it was run: as §2
[41] = test system: KM12; test: Anticancer activity against human KM12 cells after 48 hrs by sulforhodamine B assay; conditions: KM12, 48 h; how it was run: as §2
[42] = test system: NCI-H460; test: Anticancer activity against human NCI-H460 cells assessed as cell growth at 100 uM after 48 hrs by sulforhodamine B assay relative to control; conditions: NCI-H460, 48 h, read-out: Activity; how it was run: as §3
[43] = test system: SNB-19; test: Anticancer activity against human SNB19 cells after 48 hrs by sulforhodamine B assay; conditions: SNB-19, 48 h; how it was run: as §2

Q: Which results are given for `Fc1cc(-c2nnc3n2N=C(c2ccc(Cl)cc2Cl)CS3)c(Cl)cc1Cl`?
A: GI50 [1]: 36.8 µM; GI50 [2]: 17.7 µM; GI50 [3]: 40.5 µM; GI50 [4]: 44.2 µM; GI50 [5]: 27.6 µM; GI50 [6]: 50.8 µM; GI50 [7]: 47.1 µM; GI50 [8]: 76.4 µM; GI50 [9]: 40.2 µM; GI50 [10]: 36.4 µM; GI50 [11]: 25.3 µM; GI50 [12]: 34.3 µM; GI50 [13]: 24.4 µM; GI50 [14]: 82.5 µM; GI50 [15]: 58 µM; GI50 [16]: 54.2 µM; GI50 [17]: 48 µM; GI50 [18]: 77.3 µM; GI50 [19]: 22.8 µM; GI50 [20]: 75.1 µM; GI50 [21]: 50.4 µM; GI50 [22]: > 100 µM; growth at 100 µM [23]: 69%; GI50 [24]: 58.5 µM; GI50 [25]: 47.5 µM; GI50 [26]: > 100 µM; GI50 [27]: 30.8 µM; GI50 [28]: 25.4 µM; GI50 [29]: 26.6 µM; GI50 [30]: 32.9 µM; GI50 [31]: 38.3 µM; GI50 [32]: 49.5 µM; GI50 [33]: 31.3 µM; GI50 [34]: 56.2 µM; GI50 [35]: 51 µM; GI50 [36]: 39.2 µM; GI50 [37]: 33.6 µM; GI50 [38]: 86 µM; GI50 [39]: 57.3 µM; GI50 [40]: 35 µM; GI50 [41]: 41.9 µM; growth at 100 µM [42]: 32%; GI50 [43]: 25.4 µM
